Results on 22 molecules are retold here after ChEMBL document CHEMBL3044648, “Quantitative structure-activity relationships of monoterpenoid binding activities to the housefly GABA receptor” (2012).

One test concerns Musca domestica. Put plainly: Toxicity to Musca domestica (house fly) applied to pronotum assessed as compound level per fly causing insect mortality measured after 24 hr. Format: functional.
The target in test [1] is T1, GABA receptor subunit (Musca domestica) (UniProt Q75NA5).
T1 sequence (whole entry): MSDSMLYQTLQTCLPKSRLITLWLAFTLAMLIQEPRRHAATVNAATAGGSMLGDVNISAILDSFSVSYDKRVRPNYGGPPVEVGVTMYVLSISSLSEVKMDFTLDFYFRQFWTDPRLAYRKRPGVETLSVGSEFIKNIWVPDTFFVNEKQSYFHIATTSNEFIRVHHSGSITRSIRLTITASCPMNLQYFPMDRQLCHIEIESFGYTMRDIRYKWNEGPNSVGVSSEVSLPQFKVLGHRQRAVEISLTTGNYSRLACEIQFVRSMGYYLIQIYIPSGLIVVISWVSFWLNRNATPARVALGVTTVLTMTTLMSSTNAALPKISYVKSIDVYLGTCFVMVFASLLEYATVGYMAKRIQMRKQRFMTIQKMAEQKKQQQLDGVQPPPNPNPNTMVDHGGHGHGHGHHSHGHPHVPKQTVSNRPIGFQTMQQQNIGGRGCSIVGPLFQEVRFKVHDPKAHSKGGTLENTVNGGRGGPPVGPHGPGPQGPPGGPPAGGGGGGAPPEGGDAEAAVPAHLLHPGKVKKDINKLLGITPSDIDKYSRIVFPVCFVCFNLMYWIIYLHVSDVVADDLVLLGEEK
Nature of the test: Displacement of [3H]TBOB binding to GABA receptor in Musca domestica (house fly) heads homogenates assessed as [3H]TBOB binding at 500 uM incubated for 90 min by scintillation counting method. In a few lines: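 House fly head membranes (homogenized in 10 mM Tris-HCl pH 7.5 with 0.25 M sucrose, pelleted at 25,000xg, resuspended in 10 mM phosphate pH 7.5 with 300 mM NaCl); 20 µg protein incubated 90 min at 20 °C with 4 nM [³H]-TBOB and 500 µM monoterpenoid; GF/B filtration; nonspecific binding with 100 µM picrotoxin; specific binding as % of untreated; at least three repeats, mean ± SEM.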
(In general: Loss of bound radioactivity is the signal in a displacement assay; it reports binding, not function.)

As to `COc1cc(C=O)ccc1O` [VANILLIN], the LD50 in the test with Musca domestica is greater than 500 µg. Further, the Activity in test [1] was found to be 82%.

Take `CC(C)[C@H]1CC[C@H](C)CC1=O` (relative stereo): the Activity in test [1] was 86%.

For the molecule `O=Cc1ccc2c(c1)OCO2` [PIPERONAL], in the test with Musca domestica, the LD50 came to 36.1 µg. The Activity in test [1] came out at 93%.

On to `CCC(=O)OCCc1ccccc1` [PHENETHYL PROPIONATE], for which, in the test on Musca domestica, the LD50 is 66.6 µg. In addition, the Activity in test [1] came out at 95%.

As to `CC1=CC[C@@H](C(C)(C)O)CC1`, the Activity in test [1] came out at 95%.

Turning to `C=CCc1ccc2c(c1)OCO2` [SAFROLE], the LD50 in the test on Musca domestica is 18.3 µg. The Activity in test [1] worked out at 43%.

With `C=CCc1ccc(O)c(OC)c1` [EUGENOL], in the test on Musca domestica, the LD50 worked out at 46.4 µg. Further, in test [1], the Activity was found to be 88%.

Take `C=C(C)C1CCC2(C)OC2C1` (stereo not given) [LIMONENE OXIDE]: in the test on Musca domestica, the LD50 worked out at 67.8 µg. Moreover, the Activity in test [1] stood at 141%.

As to `Cc1ccc(C(C)C)cc1` [P-CYMENE], in the test on Musca domestica, the LD50 was determined as 94.7 µg. In addition, the Activity in test [1] was 90%.

Turning to `CC(C)C12CCC(C)(CC1)O2` [1,4-CINEOLE], the LD50 in the test on Musca domestica came out at 151.7 µg. Besides, the Activity in test [1] was 117%.

Regarding `C=CC(C)(O)CCC=C(C)C` (stereo not given) [LINALOOL], the LD50 in the test with Musca domestica came out at 72.3 µg. Also, the Activity in test [1] turned out to be 124%.

Consider `CC12CCC(CC1=O)C2(C)C` (stereo not given) [CAMPHOR], for which, in the test with Musca domestica, the LD50 was determined as 149.5 µg. The Activity in test [1] turned out to be 70%.

For `C=C(C)[C@H]1CC=C(C)CC1` [D-LIMONENE], the LD50 with Musca domestica amounted to 89.4 µg. For the same molecule, the Activity in test [1] was 86%.

For `COC(=O)c1ccccc1O` [METHYL SALICYLATE], in the test with Musca domestica, the LD50 is 41.2 µg. Moreover, in test [1], the Activity amounted to 103%.

For `CC(C)=CCCC(C)CC(=O)O` (stereo not given) [CITRONELLIC ACID], the LD50 in the test on Musca domestica is 25.2 µg. Moreover, the Activity in test [1] came to 138%.

For `Cc1ccc(C(C)C)cc1O` [CARVACROL], in the test on Musca domestica, the LD50 was 60.1 µg. Also, the Activity in test [1] came out at 156%.

For the molecule `CC1CCC(C(C)C)C(O)C1` (stereo not given) [MENTHOL], the LD50 in the test with Musca domestica turned out to be 128.9 µg. Also, in test [1], the Activity was found to be 80%.

For `CC(C)=C1CC[C@@H](C)CC1=O` [PULEGONE], the LD50 in the test with Musca domestica stood at 92.2 µg. Also, in test [1], the Activity came to 132%.

In the case of `Cc1ccc(C(C)C)c(O)c1`, the Activity in test [1] was found to be 180%.

Turning to `CC12CCC(CC1)C(C)(C)O2` [EUCALYPTOL], the LD50 in the test with Musca domestica was found to be 63.2 µg. The Activity in test [1] stood at 122%.

Turning to `CC(C)=CCC[C@@H](C)CC=O` [CITRONELLAL], in the test on Musca domestica, the LD50 came to 46.8 µg. Further, the Activity in test [1] came out at 92%.

As to `O=C(O)/C=C/c1ccccc1`, in test [1], the Activity stood at 101%.
